Measured values taken from ChEMBL document CHEMBL4382237, “Design, Synthesis, and Biological Evaluation of 2-Nitroimidazopyrazin-one/-es with Antitubercular and Antiparasitic Activity” (J Med Chem, 2018).
≈ marks a conversion by molar mass, not a printed value.

Tests used:
[1] = system: Clostridioides difficile; assay: Antibacterial activity against Clostridium difficile 630 ATCC BAA-1382 by broth microdilution assay; format: functional
In short: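 Broth microdilution run essentially per an earlier report. MIC taken as the lowest concentration with no visible growth. Replicates typically agreed within one 2-fold dilution. The median MIC is reported, with a range where the median fell between two tested concentrations.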

[2] = system: Entamoeba histolytica; assay: Antiparasitic activity against Entamoeba histolytica HM-1:IMSS trophozoites after 24 to 48 hrs by CellTiter-Glo luminescent cell viability assay; format: functional, organism-based
In short: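 Axenic trophozoites were kept in TYI-S-33 with penicillin (100 U/mL) and streptomycin (100 µg/mL) and harvested in log phase. 5000 parasites per well were exposed to a final 8-point two-fold series of 0.39–50 µM, from 10 mM DMSO stocks. Plates were incubated 24–48 h at 37 °C under anaerobic conditions. ATP luminescence viability was read in triplicate. Percent inhibition is given at the highest concentration tested.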

[3] = system: Mycobacterium tuberculosis; assay: Antibacterial activity against non-replicating Mycobacterium tuberculosis H37Rv after 5 days under hypoxic condition by resazurin dye-based fluorescence assay; format: functional; settings: 120 h
In short: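 Same H37Rv inoculum (OD600 0.001, ~2 x 10^4 CFU/mL) in 7H9S with serially diluted compound. Plates held 5 days at 0.1% oxygen, then resazurin plus Tween-80 added.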

[4] = system: Giardia intestinalis; assay: Antiparasitic activity against Giardia lamblia WB trophozoites after 24 to 48 hrs by CellTiter-Glo luminescent cell viability assay; settings: Giardia duodenalis
[5] = system: Trypanosoma brucei brucei; assay: Antiparasitic activity against bloodstream form of Trypanosoma brucei brucei strain 427 after 48 hrs by resazurin dye-based assay; format: functional, organism-based; settings: strain 427, 48 h
[6] = system: Mycobacterium tuberculosis; assay: Antibacterial activity against Mycobacterium tuberculosis H37Rv after 5 days under normoxic condition by resazurin dye-based fluorescence assay; format: functional, organism-based
In short: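 H37Rv grown in 7H9/ADC/glycerol/Tyloxapol to mid-exponential phase, diluted to OD600 0.001 (~2 x 10^4 CFU/mL) in 7H9S with serially diluted compound. Incubated 5 days at 37 °C, then resazurin and Tween-80 added. Fluorescence (ex 530/em 590 nm) read after 24 h, normalised to no-drug and no-bacteria wells.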

SMILES	MIC [1]	IC50 ([2]; read-out: IC50)	MIC [3]	IC50 [4]	IC50 ([2]; read-out: pIC50 (converted))	IC50 ([4]; read-out: pIC50 (converted))	IC50 ([5]; read-out: IC50)	IC50 ([5]; read-out: pIC50 (converted))	MIC [6]
NC(=O)c1nc([N+](=O)[O-])cn1Cc1cccc(OC(F)(F)F)c1	> 64 µg/mL	> 25 µM	> 32 µg/mL	4.1 to 50 µM					
CCOC(=O)c1nc([N+](=O)[O-])cn1Cc1ccc(OC(F)(F)F)cc1	16 to 64 µg/mL (≈ 44.5 to 178 µM)	10 to 45 µM	> 32 µg/mL	2.7 to 7.5 µM					
NC(=O)c1nc([N+](=O)[O-])cn1Cc1ccc(OC(F)(F)F)cc1	> 64 µg/mL	> 25 µM	> 32 µg/mL	4.1 to 50 µM					
CN(C)C(=O)c1nc([N+](=O)[O-])cn1Cc1ccc(OC(F)(F)F)cc1	16 to 64 µg/mL (≈ 44.7 to 179 µM)	10 to 45 µM	> 32 µg/mL	2.7 to 7.5 µM					
Cc1ccc(COc2nc(C)cn3cc([N+](=O)[O-])nc23)cc1		30 µM		5.7 µM	31.6 µM	6.31 µM			
CNC(=O)c1nc([N+](=O)[O-])cn1Cc1ccc(OC(F)(F)F)cc1	16 to 64 µg/mL (≈ 46.5 to 186 µM)	10 to 45 µM	> 32 µg/mL	2.7 to 7.5 µM					
Cc1ccc(COc2nc(C)c(C)n3cc([N+](=O)[O-])nc23)cc1		> 50 µM	> 32 µg/mL	5.8 µM	> 50.1 µM	6.31 µM	2.2 µM	2.51 µM	>32 µg/mL
NC(=O)c1nc([N+](=O)[O-])cn1Cc1ccc(F)cc1	> 64 µg/mL	> 25 µM	> 32 µg/mL	4.1 to 50 µM					
Cc1cn2cc([N+](=O)[O-])nc2c(=O)[nH]1		> 50 µM	> 32 µg/mL	50 µM	> 50.1 µM	50.1 µM	3.6 µM	3.98 µM	>32 µg/mL
Cc1ncc([N+](=O)[O-])n1CCO [METRONIDAZOLE]	0.5 µg/mL (≈ 2.92 µM)	4.3 µM	> 32 µg/mL	7.2 µM	3.98 µM	7.94 µM	> 40 µM	> 39.8 µM	
Cc1cn2cc([N+](=O)[O-])nc2c(=O)n1CCO		> 50 µM	> 32 µg/mL	> 50 µM	> 50.1 µM	> 50.1 µM	4.6 µM	5.01 µM	
Cc1ccc(Cn2cc([N+](=O)[O-])nc2C(N)=O)cc1	> 64 µg/mL	> 25 µM	> 32 µg/mL	4.1 to 50 µM					
NNC(=O)c1nc([N+](=O)[O-])cn1Cc1ccc(OC(F)(F)F)cc1	16 to 64 µg/mL (≈ 46.3 to 185 µM)	10 to 45 µM	> 32 µg/mL	2.7 to 7.5 µM					
Cc1nc(OCc2cccc(OC(F)(F)F)c2)c2nc([N+](=O)[O-])cn2c1C		27 µM	> 32 µg/mL	3.9 µM	25.1 µM	3.98 µM	1.4 µM	1.26 µM	>32 µg/mL
O=C(NCc1ccccc1)c1nc([N+](=O)[O-])c[nH]1	4 to 16 µg/mL (≈ 16.2 to 65 µM)	2.2 to 4.5 µM	> 32 µg/mL	0.2 to 0.5 µM					
Cc1ccc(CNC(=O)c2nc([N+](=O)[O-])c[nH]2)cc1	4 to 16 µg/mL (≈ 15.4 to 61.5 µM)	2.2 to 4.5 µM	> 32 µg/mL	0.2 to 0.5 µM					
Cc1cn2cc([N+](=O)[O-])nc2c(=O)n1Cc1ccccc1OC(F)(F)F		9.1 µM	> 32 µg/mL	3.3 µM	10 µM	3.16 µM	2.1 µM	2 µM	>32 µg/mL
O=c1c2nc([N+](=O)[O-])cn2ccn1Cc1ccccc1	> 64 µg/mL								
O=C(NCc1cccc(OC(F)(F)F)c1)c1ncc([N+](=O)[O-])[nH]1	4 to 16 µg/mL (≈ 12.1 to 48.5 µM)	2.2 to 4.5 µM	> 32 µg/mL	0.2 to 0.5 µM					
CC(=O)OCCOc1nc(-c2ccccc2)cn2cc([N+](=O)[O-])nc12		> 50 µM	> 32 µg/mL	1.9 µM	> 50.1 µM	2 µM	1.5 µM	1.58 µM	
O=[N+]([O-])c1cn2cc(-c3ccccc3)nc(OCCO)c2n1		> 50 µM	> 32 µg/mL	5.2 µM	> 50.1 µM	5.01 µM	1.1 µM	1 µM	
O=C(NCc1ccc(F)cc1)c1ncc([N+](=O)[O-])[nH]1	4 to 16 µg/mL (≈ 15.1 to 60.6 µM)	2.2 to 4.5 µM	> 32 µg/mL	0.2 to 0.5 µM					
Cc1cn2cc([N+](=O)[O-])nc2c(=O)n1Cc1cccc(OC(F)(F)F)c1		16 µM	> 32 µg/mL	2.8 µM	15.8 µM	2.51 µM	1.1 µM	1.26 µM	>32 µg/mL
Cc1cn2cc([N+](=O)[O-])nc2c(OCc2ccccc2OC(F)(F)F)n1		> 50 µM	> 32 µg/mL	5.7 µM	> 50.1 µM	6.31 µM	1.2 µM	1.26 µM	>32 µg/mL
Cc1ccc(Cn2c(C)cn3cc([N+](=O)[O-])nc3c2=O)cc1		10 µM	> 32 µg/mL	4.4 µM	10 µM	3.98 µM	0.56 µM	0.501 µM	>32 µg/mL
Cc1c(C)n2cc([N+](=O)[O-])nc2c(=O)n1Cc1ccccc1OC(F)(F)F		18 µM	> 32 µg/mL	5.3 µM	20 µM	5.01 µM	0.78 µM	0.794 µM	>32 µg/mL
NC(=O)c1nc([N+](=O)[O-])cn1Cc1ccccc1	> 64 µg/mL	> 25 µM	> 32 µg/mL	4.1 to 50 µM					
Cc1nc(OCc2ccccc2OC(F)(F)F)c2nc([N+](=O)[O-])cn2c1C		> 50 µM	> 32 µg/mL	> 50 µM	> 50.1 µM	> 50.1 µM	1.9 µM	2 µM	>32 µg/mL
Cc1[nH]c(=O)c2nc([N+](=O)[O-])cn2c1C		> 50 µM	> 32 µg/mL	50 µM	> 50.1 µM	50.1 µM	2.6 µM	2.51 µM	>32 µg/mL
